2 compounds from ChEMBL document CHEMBL1649483, “Molecular analysis of the gyrA and gyrB quinolone resistance-determining regions of fluoroquinolone-resistant Clostridium difficile mutants selected in vitro” (2009) can be followed below.

In general, MIC refers to the smallest concentration in the dilution series that meets the test's criterion for growth inhibition.

Assay type in all cases: functional
The subject of test [1] is Clostridioides difficile. The test is described as follows: Antimicrobial activity against Clostridium difficile CD5c harboring GyrB Ser416Ala mutant gene selected after 2 ug/ml of moxifloxacin by Etest method.
In test [2] the test system is Clostridioides difficile. The experiment in a line: Antimicrobial activity against Clostridium difficile BI2e harboring GyrB Arg447Lys and Asp426Asn mutant gene selected after 32 ug/ml of moxifloxacin by Etest method. A digest of the protocol: (§1)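 Stable in vitro-selected mutant tested for gatifloxacin susceptibility by Etest, per the manufacturer's instructions, with an 8 μg/ml breakpoint. For selection, the parent was grown in antibiotic-free brain heart infusion (BHI) for 24 h at 35°C under anaerobic conditions. […] Later steps used double the MIC. Stability was confirmed by three subcultures.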

Test [3] deals with Clostridioides difficile. The experiment in a line: Antimicrobial activity against Clostridium difficile C253f selected after 4 ug/ml of moxifloxacin by Etest method.
The subject of test [4] is Clostridioides difficile. The experiment in a line: Antimicrobial activity against Clostridium difficile 630e selected after 4 ug/ml of moxifloxacin by Etest method. A digest of the protocol:
as §1

Test [5] deals with Clostridioides difficile. The experiment in a line: Antimicrobial activity against Clostridium difficile 630C selected after 4 ug/ml of levofloxacin by Etest method. Summed up:
as §1

Test [6] concerns Clostridioides difficile. The experiment in a line: Antimicrobial activity against Clostridium difficile A422I harboring GyrA Thr82Ile and GyrB Leu451Phe mutant genes selected after 8 ug/ml of levofloxacin by Etest method. Summed up: as §1
Test [7] relates to Clostridioides difficile. The experiment in a line: Antimicrobial activity against Clostridium difficile A422H harboring GyrA Thr82Ile and GyrB Leu451Phe mutant genes selected after 8 ug/ml of levofloxacin by Etest method. A digest of the protocol: as §1
Test [8] relates to Clostridioides difficile. The test is described as follows: Antimicrobial activity against Clostridium difficile CD5b harboring GyrB Ser416Ala mutant gene selected after 2 ug/ml of moxifloxacin by Etest method.
Test [9] concerns Clostridioides difficile. The experiment in a line: Antimicrobial activity against Clostridium difficile CD5i harboring GyrA Ala118Ser, Thr82Ala and GyrB Ser416Ala mutant genes selected after 8 ug/ml of moxifloxacin by Etest method.
Test [10] relates to Clostridioides difficile. The experiment in a line: Antimicrobial activity against Clostridium difficile A422D harboring GyrB Leu451Phe mutant gene selected after 8 ug/ml of levofloxacin by Etest method. A digest of the protocol: as §1
The test system of test [11] is Clostridioides difficile. The test is described as follows: Antimicrobial activity against Clostridium difficile CD5D harboring GyrB Ser416Ala mutant gene selected after 8 ug/ml of levofloxacin by Etest method.
The subject of test [12] is Clostridioides difficile. The experiment in a line: Antimicrobial activity against Clostridium difficile A422E harboring GyrB Leu451Phe mutant gene selected after 8 ug/ml of levofloxacin by Etest method. A digest of the protocol:
as §1

Test [13] deals with Clostridioides difficile. The test is described as follows: Antimicrobial activity against Clostridium difficile CD5 2-g harboring GyrA Ala118Ser, Thr82Ala and GyrB Ser416Ala mutant genes selected after 8 ug/ml of moxifloxacin by Etest method.
In test [14] the test system is Clostridioides difficile. The test is described as follows: Antimicrobial activity against Clostridium difficile C253D selected after 8 ug/ml of levofloxacin by Etest method.
Test [15] deals with Clostridioides difficile. The test is described as follows: Antimicrobial activity against Clostridium difficile A422C selected after 4 ug/ml of levofloxacin by Etest method. A digest of the protocol:
as §1

Test [16] concerns Clostridioides difficile. The test is described as follows: Antimicrobial activity against Clostridium difficile 630c selected after 2 ug/ml of moxifloxacin by Etest method. A digest of the protocol: as §1
The test system of test [17] is Clostridioides difficile. The test is described as follows: Antimicrobial activity against Clostridium difficile BI2f harboring GyrB Arg447Lys and Asp426Asn mutant gene selected after 32 ug/ml of moxifloxacin by Etest method. Summed up:
as §1

The test system of test [18] is Clostridioides difficile. The experiment in a line: Antimicrobial activity against Clostridium difficile 630d selected after 4 ug/ml of moxifloxacin by Etest method. Summed up:
as §1

The subject of test [19] is Clostridioides difficile. The experiment in a line: Antimicrobial activity against Clostridium difficile C253d selected after 4 ug/ml of moxifloxacin by Etest method.
The subject of test [20] is Clostridioides difficile. The test is described as follows: Antimicrobial activity against Clostridium difficile A422a selected after 2 ug/ml of moxifloxacin by Etest method. Summed up:
as §1

The subject of test [21] is Clostridioides difficile. The test is described as follows: Antimicrobial activity against Clostridium difficile CD5 1-g harboring GyrA Ala92Glu and GyrB Ser416Ala mutant genes selected after 8 ug/ml of moxifloxacin by Etest method.
The test system of test [22] is Clostridioides difficile. The experiment in a line: Antimicrobial activity against Clostridium difficile BI2F harboring GyrB Glu466Lys mutant gene selected after 8 ug/ml of levofloxacin by Etest method. A digest of the protocol: as §1
Test [23] has as its system Clostridioides difficile. The experiment in a line: Antimicrobial activity against Clostridium difficile C253i harboring GyrA Ala118Ser mutant gene selected after 8 ug/ml of moxifloxacin by agar dilution method. In general terms: In agar dilution the substance is mixed into plates at graded concentrations.
Test [24] has as its system Clostridioides difficile. The experiment in a line: Antimicrobial activity against Clostridium difficile A422D harboring GyrB Leu451Phe mutant gene selected after 8 ug/ml of levofloxacin by agar dilution method.
For test [25], the system named is Clostridioides difficile. The test is described as follows: Antimicrobial activity against Clostridium difficile BI2e harboring GyrB Arg447Lys and Asp426Asn mutant gene selected after 32 ug/ml of moxifloxacin by agar dilution method.
The subject of test [26] is Clostridioides difficile. The experiment in a line: Antimicrobial activity against Clostridium difficile C253C selected after 4 ug/ml of levofloxacin by agar dilution method.
The subject of test [27] is Clostridioides difficile. The experiment in a line: Antimicrobial activity against Clostridium difficile 630c selected after 2 ug/ml of moxifloxacin by agar dilution method.
The test system of test [28] is Clostridioides difficile. The experiment in a line: Antimicrobial activity against Clostridium difficile A422i harboring GyrA Asp81Asn mutant gene selected after 8 ug/ml of moxifloxacin by agar dilution method.
In test [29] the test system is Clostridioides difficile. The experiment in a line: Antimicrobial activity against Clostridium difficile 630b selected after 2 ug/ml of moxifloxacin by agar dilution method.
The subject of test [30] is Clostridioides difficile. The test is described as follows: Antimicrobial activity against Clostridium difficile A422f selected after 4 ug/ml of moxifloxacin by agar dilution method.
In test [31] the test system is Clostridioides difficile. The experiment in a line: Antimicrobial activity against Clostridium difficile C253h harboring GyrA Ala118Ser mutant gene selected after 8 ug/ml of moxifloxacin by agar dilution method.
Test [32] concerns Clostridioides difficile. The experiment in a line: Antimicrobial activity against Clostridium difficile C253e selected after 4 ug/ml of moxifloxacin by agar dilution method.
Test [33] relates to Clostridioides difficile. The test is described as follows: Antimicrobial activity against Clostridium difficile CD5i harboring GyrA Ala92Glu and GyrB Ser416Ala mutant genes selected after 8 ug/ml of moxifloxacin by agar dilution method.
Test [34] has as its system Clostridioides difficile. The experiment in a line: Antimicrobial activity against Clostridium difficile CD5B harboring GyrB Ser416Ala mutant gene selected after 4 ug/ml of levofloxacin by agar dilution method.
The test system of test [35] is Clostridioides difficile. The experiment in a line: Antimicrobial activity against Clostridium difficile CD5 2-g harboring GyrA Ala118Ser, Thr82Ala and GyrB Ser416Ala mutant genes selected after 8 ug/ml of moxifloxacin by agar dilution method.
The subject of test [36] is Clostridioides difficile. The experiment in a line: Antimicrobial activity against Clostridium difficile A422h harboring GyrA Asp81Asn mutant gene selected after 8 ug/ml of moxifloxacin by agar dilution method.
Test [37] has as its system Clostridioides difficile. The test is described as follows: Antimicrobial activity against Clostridium difficile 630D harboring GyrA Ala118Val mutant gene selected after 8 ug/ml of levofloxacin by agar dilution method.
Test [38] has as its system Clostridioides difficile. The experiment in a line: Antimicrobial activity against Clostridium difficile A422c selected after 2 ug/ml of moxifloxacin by agar dilution method.
Test [39] relates to Clostridioides difficile. The experiment in a line: Antimicrobial activity against Clostridium difficile CD25 expressing tcdA, tcdB gene and GyrB Ser416Ala mutant by agar dilution method.
Test [40] deals with Clostridioides difficile. The experiment in a line: Antimicrobial activity against Clostridium difficile 630A selected after 4 ug/ml of levofloxacin by agar dilution method.
Test [41] concerns Clostridioides difficile. The test is described as follows: Antimicrobial activity against Clostridium difficile C253E selected after 8 ug/ml of levofloxacin by agar dilution method.

Turning to `COc1c(N2CCNC(C)C2)c(F)cc2c(=O)c(C(=O)O)cn(C3CC3)c12` (stereo unspecified) [GATIFLOXACIN], the MIC in test [1] was 0.75 µg/mL; in test [2] it was 6 µg/mL; in [3], 1 µg/mL; in test [4], 2 µg/mL; in test [5], 0.75 µg/mL; in test [6], no less than 32 µg/mL. The MIC in test [7] was no less than 32 µg/mL; in test [8] it was 0.75 µg/mL; in [9], 16 µg/mL; in test [10] it was 2 µg/mL; in [11] it was 2 µg/mL; in test [12], 2 µg/mL. Further, the MIC in test [13] was determined as 16 µg/mL; in test [14], 1 µg/mL; in [15], 1 µg/mL; in [16], 0.75 µg/mL; in test [17], 6 µg/mL; in test [18] it was 2 µg/mL. The minimum inhibitory concentration (MIC) in test [19] was 1 µg/mL; in test [20] it was 1.5 µg/mL; in test [21], 3 µg/mL; in [22], no less than 32 µg/mL.

As for `C[C@H]1COc2c(N3CCN(C)CC3)c(F)cc3c(=O)c(C(=O)O)cn1c23.C[C@H]1COc2c(N3CCN(C)CC3)c(F)cc3c(=O)c(C(=O)O)cn1c23.O` [LEVOFLOXACIN], the MIC in [23] was determined as 64 µg/mL; in test [24], 2 µg/mL; in [25], 64 µg/mL; in [26], 1 µg/mL; in test [27] it was 4 µg/mL; in test [28] it was 64 µg/mL. Further, the MIC turned out to be 4 µg/mL in test [29]; 4 µg/mL in test [30]; 64 µg/mL in test [31]; 4 µg/mL in test [32]; 16 µg/mL in [33]; 1 µg/mL in [34]. The MIC in [35] is 64 µg/mL; in [36], 64 µg/mL; in test [37], 8 µg/mL; in [38] it was 4 µg/mL; in [39] it was 2 µg/mL; in [40] it was 1 µg/mL. Besides, in test [41], the MIC was determined as 2 µg/mL.
